CYP2C9 inh: blocks human cytochrome P450 2C9; P11712; CYP2C9 Supersomes, luciferin-H conversion, luminescence; inhibition, % at 5 µM; 96,000 compounds, 20% hits; AID 777;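 active means blocking of liver enzyme CYP2C9 beyond about 50% at 5 µM, limit read from the data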
CYP2C19 inhib: human CYP2C19 inhibition; P33261; CYP2C19 Supersomes, luciferin-H EGE luminescence, 30 min; inhibition, % at 5 µM; 96,000 compounds, 21% hits; AID 778;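 active means CYP2C19 inhibition above a set limit at 5 µM in the primary screen, cut at about 50% in these data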
Target sequence (P33261 whole entry, looked up): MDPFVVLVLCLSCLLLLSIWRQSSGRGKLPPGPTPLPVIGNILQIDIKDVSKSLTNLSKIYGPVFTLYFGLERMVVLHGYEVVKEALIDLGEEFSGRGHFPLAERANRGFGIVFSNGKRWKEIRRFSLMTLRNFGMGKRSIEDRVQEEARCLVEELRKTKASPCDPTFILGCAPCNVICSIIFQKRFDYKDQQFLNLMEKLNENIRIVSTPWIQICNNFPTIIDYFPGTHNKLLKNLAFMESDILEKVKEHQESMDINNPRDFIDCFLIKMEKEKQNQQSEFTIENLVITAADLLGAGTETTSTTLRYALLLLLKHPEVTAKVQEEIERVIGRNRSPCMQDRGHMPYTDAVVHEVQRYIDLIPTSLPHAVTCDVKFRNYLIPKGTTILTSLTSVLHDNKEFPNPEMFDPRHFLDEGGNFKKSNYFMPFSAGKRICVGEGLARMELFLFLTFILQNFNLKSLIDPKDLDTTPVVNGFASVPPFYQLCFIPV
tolC growth inh: E. coli tolC mutant growth inhibition; growth inhibition, % at 10 µM (by protocol); 65,000 compounds, 2.2% hits; E. coli BW25113 tolC mutant growth, OD615;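 active means growth inhibition at or above a cutoff equal to the mean over every tested compound plus 3 SD, cut at about 60% in these data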;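 further: growth measured after 20 h incubation at 37 °C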
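Assay system: tolC-deleted E. coli BW25113. Medium: kanamycin-containing LB broth (50 µg/mL). Dosing: 10 µM final, single dose. Timing: bacterial growth with compound for 20 h at 37 °C. Detection: A615 absorbance measurement. Read-out basis: growth inhibition in percent.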
E coli WT exp: growth inhibitors of E. coli BW25113 wild type; OD600 absorbance; growth inhibition, % at 100 µM; 98,000 compounds, 0.15% hits;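 active means growth inhibition above about 50% at one test dose, limit read from the data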;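 further: growth measured after 20 h incubation at 37 °C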
CYP2C19 act: activators of human cytochrome P450 2C19. P33261. recombinant CYP2C19, luciferin-H EGE luminescence; stronger effect = higher value; 0 = fully inhibited enzyme, 1 = untreated enzyme. activation factor at 5 µM. 96,000 tested, under 10 active. AID 1025;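 active means activation factor of at least 2 at 5 µM in the primary screen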
CYP2C9 act: CYP2C9 (human) activation | recombinant CYP2C9, luciferin-H conversion, luminescence; stronger effect = higher value; factor 1 = untreated enzyme, 0 = blocked | activation factor at 5 µM | 96,000 compounds, 1.4% hits;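 active means activation factor of 2 or more for CYP2C9 at a 5 µM dose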
Of the large screens only hits and unclear results are named; the others gave an inactive call. Only some compounds are listed: those with a hit (about 29% of all), similar ones and a draw of the others.

COC(=O)c1ccc(COc2cc(C)cc3oc(=O)c4c(c23)CCCC4)o1	CYP2C9 inh 98, CYP2C19 inhib 79
CN(C)c1ccc(C(=O)c2ccc(N(C)C)cc2)cc1	CYP2C19 inhib 66, CYP2C9 act 2.2 (no result: tolC growth inh)
CN(C=O)CP(=O)(O)CN(C)C=O	none
C#CCOCOCC#CCN(CC)CC	none (no result: tolC growth inh)
Cc1ccc2nc3c(cc2c1)CC1(C(=O)N(C)C(=O)N(C)C1=O)C1COCCN31 (stereo unspecified)	none
CCc1sc(C(=O)N2CCC3(CC2)OCCO3)cc1Br	CYP2C19 inhib 96
COCCOC(=O)c1c(N)n(Cc2ccc(OC)cc2)c2nc3ccccc3nc12	CYP2C9 inh 83, CYP2C19 inhib 64
CC(C)NC(=O)Cn1cc(C(=O)c2ccccc2F)c2ccccc21	CYP2C19 inhib 50 (no result: tolC growth inh)
O=C(c1cc2c(s1)CCCCCC2)N1CCC2(CC1)OCCO2	CYP2C9 inh 73, CYP2C19 inhib 97
Cc1cc(OCC(=O)O)c2c3c(c(=O)oc2c1)CCCC3	none
COc1ccc(C2NCc3ccc4c(c3-n3cccc32)OCO4)cc1O (stereo unspecified)	CYP2C19 inhib 68
O=C(Nc1ccc(Cl)cc1C(=O)c1ccccc1)c1ccccc1	none (no result: tolC growth inh)
COC(=O)c1cc(C(O)(C(=O)OC)C(F)(F)F)c(/N=C/N(C)C)s1 (stereo unspecified)	CYP2C9 inh 73, CYP2C19 inhib 83
O=C(Cc1ccccc1)OC(COCc1ccccc1)CN1CCOCC1 (stereo unspecified)	CYP2C19 inhib 73
CCC(=NCCO)c1c(O)n(-c2ccc(Cl)cc2)c(=O)[nH]c1=O	none
Cn1c(O)c(C(=O)c2ccccc2F)c(=O)n(C)c1=O	none (no result: tolC growth inh)
CCOC(=O)c1c(N)n(CCCOC(=O)c2ccco2)c2nc3ccccc3nc12	CYP2C9 inh 86, CYP2C19 inhib 66
COc1ccc(Cn2c(N)c(C(=O)NCc3ccco3)c3nc4ccccc4nc32)cc1OC	CYP2C9 inh 79
Cc1cccc(-n2c(O)c(C=NCCCN3CCOCC3)c(=O)[nH]c2=O)c1C	none
CCOC(=O)c1c(N)n(Cc2ccc(OC)cc2)c2nc3ccccc3nc12	none
c1cc2n(c1)-c1c(ccc3c1OCO3)CNC2c1ccc2c(c1)OCO2 (stereo unspecified)	CYP2C9 inh 77, CYP2C19 inhib 99
CCOC(=O)C(C)(CC)NC(=O)CSP(=S)(OCC)OCC (stereo unspecified)	CYP2C9 inh 91, CYP2C19 inhib 98 (no result: tolC growth inh)
COc1cccc(C2C([N+](=O)[O-])=C(N)Oc3c2c(=O)oc2ccccc32)c1 (stereo unspecified)	none (no result: tolC growth inh)
CCOC(=O)c1ccc(NC(=O)c2c(O)[nH]c(=O)[nH]c2=O)cc1	none
C=CCN1C(=O)NC(=O)/C(=C/c2ccc(OC)c(CSc3ccccn3)c2)C1=O	CYP2C19 inhib 52 (no result: tolC growth inh)
Clc1ccc(-c2nc3ccc(Cl)cn3c2CN2CCOCC2)cc1	CYP2C9 inh 64, CYP2C19 inhib 77 (no result: tolC growth inh)
O=C1NC(=O)C(CCc2ccncc2)(c2ccccc2)C(=O)N1	CYP2C9 inh 93, CYP2C19 inhib 55
CCCC1=C(C(=O)OCC)C2(C(=O)Nc3ccccc32)C(C#N)=C(N)O1 (stereo unspecified)	none
Cc1ccc2nc3c(cc2c1)CC1(C(=O)N(C)C(=O)N(C)C1=O)C1CCCCN31 (stereo unspecified)	CYP2C9 inh 50, CYP2C19 inhib 64
CNC(C(=O)c1ccccc1)C(OC(C)C)c1ccc(Cl)cc1 (stereo unspecified)	CYP2C19 inhib 63 (no result: tolC growth inh)
CCOP(=S)(OCC)SCC(=O)NC(C(=O)O)C(C)C (stereo unspecified)	CYP2C9 inh 92 (no result: tolC growth inh)
O=C(NCc1ccc(C(=O)N2CCC3(CC2)OCCO3)cc1)c1cccc(Br)c1	none (no result: tolC growth inh)
CSc1ccc(CNC2CN3CCC2CC3)cc1 (stereo unspecified)	none
CCCC(=O)OCC[N+](C)(C)C	none (no result: CYP2C9 inh, CYP2C19 inhib, E coli WT exp, CYP2C19 act, CYP2C9 act)
Cc1ccc(-n2nc(C)cc2NC(=O)COc2cc(C)cc3oc(=O)c4c(c23)CCC4)cc1	CYP2C9 inh 80 (no result: tolC growth inh)
O=C(c1ccc2c(c1)ncn2C1CCCCC1)N1CCC2(CC1)OCCO2	none
COC(=O)c1c(N)n(Cc2ccc(OC)cc2)c2nc3ccccc3nc12	CYP2C9 inh 71, CYP2C19 inhib 75
COCCCn1c(N)c(C(=O)OCCOC)c2nc3ccccc3nc21	none
CCCCN1C(=O)NC(=O)/C(=C/c2cnc(SC)nc2)C1=O	none (no result: tolC growth inh)

Screens as filed in PubChem BioAssay.
